In the library only some 1.5% were active in any assay of this set; here they are far more common.
PP1 counter: blocks human PP1-alpha phosphatase, a PP5 counter-screen. P62136. purified PP1alpha, OMFP fluorescence. hit rate 0.9% among 320,000. inhibition, % at 6.7 µM;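 active = inhibition above the mean inhibition of all tested compounds plus 3 SD, computed separately for each screening campaign, cut at about 15% in these data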
Hsp70 act: switches on Hsp70 transcription; activation, % at 10 µM; hit rate 0.04% among 200,000; AID 1203; HeLa Hsp70 promoter luciferase reporter, luminescence; scaled: vehicle 0, proteasome-inhibitor control 100%;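 active = activation above the mean across all tested compounds plus 3 SD, cutoff set per campaign, cut at about 5.5% in these data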;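 also: 100% = MG132 at 30 µM as the positive control and 0% = DMSO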
PKD1 kinase inh: PKD1 (human) kinase inhibition; Q15139; PKD1 kinase fluorescence polarization assay; inhibition, % (no concentration beside the values); hit rate 0.056% among 200,000; AID 797; in the data active = inhibition above about 50%
PP5 inh: inhibitors of human protein phosphatase 5 (PP5); purified PP5c, OMFP substrate fluorescence; hit rate 0.18% among 320,000; inhibition, % at 6.7 µM; P53041;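 active = inhibition above the campaign's mean inhibition across all tested compounds plus 3 SD, cut at about 9.5% in these data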;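 also: 0% = DMSO only and 100% = 100 µM cantharidin control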
Target sequence (P53041 whole entry, looked up): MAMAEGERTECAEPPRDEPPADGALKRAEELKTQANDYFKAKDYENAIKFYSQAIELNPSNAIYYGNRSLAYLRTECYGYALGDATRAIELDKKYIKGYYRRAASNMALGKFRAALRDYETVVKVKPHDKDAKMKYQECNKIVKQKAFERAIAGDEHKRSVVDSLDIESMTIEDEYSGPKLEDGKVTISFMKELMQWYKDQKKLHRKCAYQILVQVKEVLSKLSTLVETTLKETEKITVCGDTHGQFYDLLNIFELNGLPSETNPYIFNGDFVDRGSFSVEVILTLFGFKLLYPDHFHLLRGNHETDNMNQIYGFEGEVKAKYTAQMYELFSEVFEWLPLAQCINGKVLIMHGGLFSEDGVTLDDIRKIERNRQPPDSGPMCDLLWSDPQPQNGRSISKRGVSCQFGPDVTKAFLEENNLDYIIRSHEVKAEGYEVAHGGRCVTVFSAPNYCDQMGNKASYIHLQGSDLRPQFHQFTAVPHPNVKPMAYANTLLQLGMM
RBBP9 inh: blocks human serine hydrolase RBBP9; hit rate 0.2% among 220,000; recombinant RBBP9, FP-Rh probe fluorescence polarization; O75884; AID 1515; inhibition, % at 7.94 µM;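 active = inhibition above the campaign mean of all tested compounds plus 3 SD, cut at about 14% in these data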;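 also: plate controls were DMSO wells with RBBP9 for no effect and wells lacking RBBP9 protein for full effect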
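system = RBBP9 protein | input = RBBP9 at 2.5 µM in dispensed solution, before mixing | measured by = fluorescence polarization (mP), excitation 525 nm, emission 598 nm | incubation = enzyme-compound preincubation 30 min, then probe labeling 45 min, 25 °C | buffer or medium = Tris-NaCl-Pluronic buffer, pH 8.0 | compound = single dose 7.94 µM | also added = FP-Rh probe, 375 nM dispensing solution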
p97 inhibitor: inhibitors of human p97 ATPase; AID 1481; hit rate 0.42% among 220,000; inhibition, % at 8 µM; recombinant p97 ATPase, Kinase-Glo ATP luminescence, 3 h; in the data active = inhibition above about 15%;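 also: 0% = DMSO vehicle and 100% = wells lacking enzyme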
PP1 confirm: confirmation of human PP1 phosphatase inhibitors; shares compounds with PP1 counter; purified PP1alpha, OMFP substrate fluorescence; inhibition, % at 6.7 µM; hit rate 52% among 1,900; AID 2358;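 active = mean PP1 inhibition above a set limit taken from the earlier primary screen, cut at about 15% in these data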
PP5 inh counter: inhibits human PP5 phosphatase in PP1 counter-screen; inhibition, % at 6.7 µM; hit rate 4% among 1,900; shares compounds with PP1 counter; AID 2360; purified PP5c, OMFP fluorescence;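 active = mean PP5 inhibition over triplicate wells above about 9.5% taken from the earlier PP1 screen, limit read from the data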
Numbers without * were called inactive; · = no result shown.

SMILES	PP1 counter	Hsp70 act	PKD1 kinase inh	PP5 inh	RBBP9 inh	p97 inhibitor	PP1 confirm	PP5 inh counter
CCN(C(=O)c1cnc(NC(C)C)cc1C(F)(F)F)c1ccc(Cl)cc1Cl	-1	·	·	2	-3	-1	·	·
COc1ccc(CCNC(=O)Cn2nnc(-c3ccccc3F)n2)cc1OC	0	0	-16	-2	-8	3	·	·
CCOc1ccc2nc(NC(=O)CSCC(=O)Nc3cc(C)on3)sc2c1	-3	·	·	0	·	·	·	·
S=c1[nH]nc(COc2ccccc2)n1/N=C/c1cccc(Br)c1	33*	·	·	-1	·	·	0	-7
COc1cccc(N=Nc2c(N)[nH]n3c(=O)cc(-c4ccccc4)nc23)c1	0	0	-1	3	6	-1	·	·
O=C(Nc1nnc(-c2cccs2)o1)c1cccc(Oc2ccccc2)c1	29*	0	-6	-1	-5	8	29*	-2
CCNC(=O)c1c(O)c2ccccc2[nH]c1=O	-4	0	-5	-1	0	7	·	·
CCc1cc(C(=O)N2CCCC(N3CCN(c4cccc(C(F)(F)F)c4)CC3)C2)n(C)n1 (stereo unspecified)	-1	·	·	-2	·	·	·	·
CC1(O)C(=O)C=C2C=C(c3ccc(C#N)cc3)OC=C2C1=O (stereo unspecified)	35*	·	·	1	·	·	21*	-3
Cc1ccc(C(=O)Nc2nc(-c3ccccn3)cs2)cc1S(=O)(=O)N1CCOCC1	31*	·	·	7	·	·	35*	-1
CC(C)C[C@H](NC(=O)c1nc[nH]c1C(=O)NCCCCCNC(=O)OC(C)(C)C)C(=O)OC(C)(C)C	16*	0	-2	9.9*	-8	-4	6	5
COC(=O)C(NC(=O)C(NC(=O)C1CCC(C)CC1)C(C)C)C(C)C (stereo unspecified)	-2	·	·	1	·	·	·	·
O=C(N1CCc2[nH]c3ccccc3c2C1)C(F)(F)F	1	·	·	7	·	·	·	·
O=C(NNC(=O)c1cccnc1SCc1cccc([N+](=O)[O-])c1)c1ccccn1	20*	0	-6	-1	4	5	19*	-5
COc1ccccc1C1C2=C(N=c3s/c(=C/c4cccc(OCC(=O)O)c4)c(=O)n31)c1ccccc1CC2 (stereo unspecified)	20*	0	-10	3	-15	3	19*	0
FC(F)(F)c1ccc(CN2C[C@@H]3C(c4ccc(C(F)(F)F)cc4)C4(c5cccnc5)CC3(C4)[C@H]2c2ccccc2)cc1 (stereo partly specified)	1	·	·	2	·	·	·	·
O=C1NC(=S)N(C(=O)c2ccc(F)cc2)/C1=C/c1cccnc1	0	·	·	0	-11	6	·	·
CCOc1ccccc1NC(=O)NCc1ccc(F)cc1	-2	0	6	0	-8	-1	·	·
Cc1ccccc1C1C(C#N)=C2N=C(N)c3c(sc4c3CCCCC4)N2C2=C1C(=O)CCC2 (stereo unspecified)	25*	0	0	1	2	3	18*	9
CCN(Cc1ccccc1)S(=O)(=O)c1ccc(C(=O)Nc2nnc(-c3ccccc3OC)o2)cc1	30*	0	6	-2	-6	3	30*	1
CCC(=O)c1ccc(OCC(=O)Nc2nc(-c3cccnc3)cs2)cc1	18*	·	·	0	·	·	29*	-6
c1ccc(-c2n[nH]c(-c3ccccn3)n2)nc1	27*	0	-1	2	-9	-6	23*	-6
C#CCOCCOCCOCCNc1nc(N2CCN(C(=O)CCCCCCCCCCNC(=O)[C@H](CO)n3cc(CCCSC)nn3)CC2)nc(N2CCN(C(=O)CCCCCCCCCCNC(=O)[C@H](CCCN=C(N)N)n3cc(C[C@@H](C)CC)nn3)CC2)n1	46*	·	·	7	·	·	30*	1
CC(=O)NC(c1ccccc1)c1cc([N+](=O)[O-])c2cccnc2c1O (stereo unspecified)	6	0	-2	3	4	4	·	·
CCc1ccc(NC(=O)CCn2c(=O)c3cccn3c3ccccc32)cc1	8	·	·	4	·	·	·	·
SMILES	PP1 counter	Hsp70 act	PKD1 kinase inh	PP5 inh	RBBP9 inh	p97 inhibitor	PP1 confirm	PP5 inh counter
O=C(NNC(=O)c1cccnc1SCc1cccc([N+](=O)[O-])c1)c1ccc(F)cc1	-1	0	-2	4	-9	6	·	·
CC(C)c1ccc2c(c1)C(N1CCNCC1)Cc1ccc(F)cc1S2 (stereo unspecified)	19*	·	·	3	·	·	-1	-1
C#CCn1c(=NC(=O)c2ccc(S(=O)(=O)N3CCc4ccccc4C3)cc2)sc2cc(S(N)(=O)=O)ccc21	26*	0	-9	-1	-15	3	28*	-4
COc1ccc(CNC(=O)CNC(=O)CNS(=O)(=O)c2ccc(C)c(C)c2)cc1	-2	·	·	1	·	·	·	·
CC1=C(C#N)c2nc(N)c(C#N)c(C)c2/C1=C\c1ccc(C)cc1	-2	0	3	-1	-5	4	·	·
Cc1ccc(NC(=O)CN(C)C(=O)c2cc(-c3ccco3)nc3ccccc23)cc1	28*	·	·	1	·	·	0	-1
O=C(Nc1ccc(F)cc1)Nc1ccc(N2CCCC2)c(S(=O)(=O)Nc2ccccc2Cl)c1	24*	0	-11	2	-19	3	10	5
COc1ccccc1NC(=O)c1c(Nc2ccccc2F)sc(C(=O)Nc2cccc(Cl)c2)c1N	22*	0	-5	0	-28	4	2	2
CCCCN(CC)S(=O)(=O)c1ccc(C(=O)Nc2nnc(CSC)o2)cc1	29*	0	-2	2	-6	6	20*	-1
CCCCCCC[C@H](N)[C@H](O)C(=O)N(C)[C@@H](CCS(C)=O)C(=O)N[C@@H](Cc1ccc(O)cc1)C(=O)N[C@@H](Cc1ccc(O)cc1)C(=O)O (stereo partly specified)	95*	·	·	88*	·	·	95*	86*
Cc1cccc(NC(=O)N2C3CCCC2CC(NC(=O)C(C)(C)C)C3)c1 (stereo unspecified)	1	·	·	7	·	·	·	·
CCOc1cccc(=O)c2c(C)n(CC(=O)c3ccccc3)c(C)c12	-1	0	7	1	-7	5	·	·
CCn1c(C)cs/c1=N\S(=O)(=O)c1ccccc1	-1	·	·	2	·	·	·	·

Source: PubChem
